The values below come from ChEMBL document CHEMBL2069243, “Synthesis and SAR of pyridothiazole substituted pyrimidine derived HCV replication inhibitors” (Bioorg Med Chem Lett, 2012).

Broadly, the half-life is the time needed for the level to fall by half in the phase considered. As a reminder, the CL/F is the apparent clearance, not corrected for the fraction that reaches the circulation. Usually EC50 stands for the concentration that produces a half-maximal response. One may read the CC50 as the concentration that lowers cell viability or growth by half. As usually defined, the bioavailability is dose-corrected exposure relative to a reference, in per cent. One may read the AUC as the area under the concentration-time curve, a measure of exposure. The AUC(0-t) is the area under the concentration-time curve up to a stated or last time point.

One data set deals with Cytochrome P450 2D6 (Homo sapiens, UniProt P10635). In words: Inhibition of CYP2D6. It is filed as ADME.
Cytochrome P450 2D6, sequence (P10635 whole entry): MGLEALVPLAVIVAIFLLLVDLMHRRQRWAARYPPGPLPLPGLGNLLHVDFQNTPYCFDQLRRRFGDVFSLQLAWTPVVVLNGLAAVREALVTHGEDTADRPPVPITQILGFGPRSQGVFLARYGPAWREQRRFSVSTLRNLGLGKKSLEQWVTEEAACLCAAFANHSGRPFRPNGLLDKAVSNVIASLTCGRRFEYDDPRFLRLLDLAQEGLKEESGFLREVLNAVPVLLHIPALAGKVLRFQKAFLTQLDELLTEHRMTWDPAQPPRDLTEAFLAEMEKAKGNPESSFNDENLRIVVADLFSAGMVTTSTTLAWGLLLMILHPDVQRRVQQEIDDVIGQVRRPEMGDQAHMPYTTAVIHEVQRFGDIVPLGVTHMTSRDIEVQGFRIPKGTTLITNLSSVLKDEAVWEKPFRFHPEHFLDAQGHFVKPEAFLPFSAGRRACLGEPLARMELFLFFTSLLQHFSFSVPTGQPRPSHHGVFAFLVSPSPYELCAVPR
Data set [1] in a line: Half life in monkey at 3 mg/kg, po. In kind it is ADME, organism-based, Macaca mulatta. The following applies: rhesus monkey, in vivo. Also on record: dose 3 mg/kg, route oral.
Data set [2] in a line: Clearance in rat at 10 mg/kg, po. More on the design: dose 10 mg/kg, route oral. The settings on record: in vivo. In kind it is ADME, organism-based.
Data set [3] can be described thus: Drug uptake in rat liver at 10 mg/kg, po at 6 hrs. The settings on record: read-out: Drug uptake. It is filed as ADME, organism-based. More on the design: dose 10 mg/kg, route oral. An outline of the steps: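 Rats were dosed orally at 10 mpk in 0.4% methylcellulose, n=2. Animals were sacrificed at 6 h, and liver was harvested and processed to measure compound concentration (liver C6 h).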

Data set [4] in a line: Half life in dog at 3 mg/kg, po. In kind it is ADME, organism-based, Canis lupus familiaris. Also on record: dose 3 mg/kg, route oral. The settings on record: in vivo.
Data set [5] relates to Hepatitis C virus. In words: Antiviral activity against Hepatitis C virus 1b con1 infected in human hepatoma cells assessed as decrease in replicon RNA level after 3 days by RT-PCR analysis. In kind it is functional, organism-based, Hepacivirus hominis. The settings on record: genotype 1b Con1, 72 h. The procedure, abridged: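 Con1 genotype 1b replicon cells were seeded at 5000 cells/well one day before treatment. Compound in DMSO was added (final 0.5% DMSO, 10% FBS) as 10 serial twofold dilutions in triplicate. Cells were harvested 3 days after dosing. Replicon RNA was quantified by real-time RT-PCR (Taqman), normalized to GAPDH RNA, and EC50 was calculated.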
Background: In antiviral work, replicon cells carry a viral genome segment that copies itself.

The nature of data set [6]: Cytotoxicity against human hepatoma cells assessed as decrease in GADPH RNA level after 3 days by Rt-PCR analysis. It is filed as cell-based.
The nature of data set [7]: Oral bioavailability in monkey at 3 mg/kg. It is filed as ADME, organism-based, Macaca mulatta. The settings on record: rhesus monkey, in vivo.
Data set [8] is described as follows: Clearance in monkey at 3 mg/kg, po. The following applies: rhesus monkey, in vivo. In kind it is ADME, organism-based, Macaca mulatta. More on the design: dose 3 mg/kg, route oral.
A short description of data set [9]: Clearance in dog at 3 mg/kg, po. The following applies: in vivo. Also on record: dose 3 mg/kg, route oral. It is filed as ADME, organism-based, Canis lupus familiaris.
For another data set, the target named is Cytochrome P450 2C9 (Homo sapiens, UniProt P11712). In words: Inhibition of CYP2C9. In kind it is ADME.
Cytochrome P450 2C9, sequence (P11712 whole entry): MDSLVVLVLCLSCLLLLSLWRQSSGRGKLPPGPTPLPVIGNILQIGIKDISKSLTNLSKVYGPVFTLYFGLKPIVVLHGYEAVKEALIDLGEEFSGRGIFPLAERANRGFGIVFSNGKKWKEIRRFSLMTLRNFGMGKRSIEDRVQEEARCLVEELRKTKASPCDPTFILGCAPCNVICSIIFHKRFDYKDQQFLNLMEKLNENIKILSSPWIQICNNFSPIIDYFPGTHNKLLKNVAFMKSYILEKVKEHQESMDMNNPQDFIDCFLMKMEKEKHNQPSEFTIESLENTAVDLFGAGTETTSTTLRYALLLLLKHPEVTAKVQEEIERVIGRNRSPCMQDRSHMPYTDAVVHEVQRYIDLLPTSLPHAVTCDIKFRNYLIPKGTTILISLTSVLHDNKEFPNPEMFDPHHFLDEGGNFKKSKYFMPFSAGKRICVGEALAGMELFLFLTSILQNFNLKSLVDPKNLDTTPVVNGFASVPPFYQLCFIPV
A short description of data set [10]: AUC in monkey at 3 mg/kg, po. In kind it is ADME, organism-based, Macaca mulatta. Also on record: dose 3 mg/kg, route oral. The settings on record: rhesus monkey, plasma. An outline of the steps: (§1)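 Oral dosing of the HCl salt at 3 mpk; plasma AUC reported in µM.h.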
The nature of data set [11]: AUC in dog at 3 mg/kg, po. In kind it is ADME, organism-based, Canis lupus familiaris. More on the design: dose 3 mg/kg, route oral. The following applies: plasma. An outline of the steps: as §1
Data set [12] is described as follows: AUC (0 to 24 hrs) in rat at 10 mg/kg, po. In kind it is ADME, organism-based. More on the design: time < 24 hr, dose 10 mg/kg, route oral. The following applies: plasma.
Data set [13] in a line: Cytotoxicity against human hepatoma cells after 3 days by MTS assay. In kind it is cell-based. An outline of the steps: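 MTS cell proliferation assay on replicon cells handled as in the replicon activity assay (seeded one day before, 0.5% DMSO, 10% FBS, serial dilutions), read 3 days after dosing. CC50 is the concentration giving 50% inhibition relative to vehicle-treated cells.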

A further data set addresses Cytochrome P450 3A4 (Homo sapiens, UniProt P08684). In words: Inhibition of CYP3A4. In kind it is ADME.
Data set [14] concerns Hepatitis C virus. Kind of data set: Antiviral activity against Hepatitis C virus 1a by replicon-based assay. It is filed as functional, organism-based, Hepacivirus hominis. The settings on record: subtype 1a.
For data set [15], the system named is Hepatitis C virus. In words: Antiviral activity against Hepatitis C virus 2a by replicon-based assay. It is filed as functional, organism-based, Hepacivirus hominis. The settings on record: genotype 2a.
Data set [16] in a line: Half life in rat at 10 mg/kg, po. Also on record: dose 10 mg/kg, route oral. The settings on record: in vivo. In kind it is ADME, organism-based.
Data set [17] is described as follows: Oral bioavailability in dog at 3 mg/kg. In kind it is ADME, organism-based, Canis lupus familiaris. The settings on record: in vivo.
Data set [18] in a line: Cytotoxicity against human hepatoma cells assessed as inhibition of [14C]thymidine incorporation after 3 days by TopCount analysis. It is filed as cell-based. An outline of the steps: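 Replicon cells were seeded in scintillating microplates one day before treatment. Compound dilutions in triplicate were added with [methyl-14C]-thymidine (final 0.5 uCi/mL) and incubated 3 days. Incorporated label was counted by scintillation proximity. DNA CC50 is the concentration giving 50% inhibition of thymidine incorporation versus vehicle-treated cells.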
On the technique in general: Uptake of a labelled nucleoside into DNA is a usual measure of proliferation.

Data set [19] is described as follows: Oral bioavailability in rat at 10 mg/kg. In kind it is ADME, organism-based. The following applies: in vivo.
The nature of data set [20]: AUC (0 to 6 hrs) in rat at 10 mg/kg, po. In kind it is ADME, organism-based. More on the design: time < 6 hr, dose 10 mg/kg, route oral. The settings on record: plasma. An outline of the steps: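 Rats were dosed orally at 10 mpk in 0.4% methylcellulose, n=2 per compound. Plasma was sampled at 8 time points up to 6 h, and exposure was reported as AUC0-6 h.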

Molecules are shown by their SMILES.

Cytochrome P450 3A4, sequence (P08684 whole entry): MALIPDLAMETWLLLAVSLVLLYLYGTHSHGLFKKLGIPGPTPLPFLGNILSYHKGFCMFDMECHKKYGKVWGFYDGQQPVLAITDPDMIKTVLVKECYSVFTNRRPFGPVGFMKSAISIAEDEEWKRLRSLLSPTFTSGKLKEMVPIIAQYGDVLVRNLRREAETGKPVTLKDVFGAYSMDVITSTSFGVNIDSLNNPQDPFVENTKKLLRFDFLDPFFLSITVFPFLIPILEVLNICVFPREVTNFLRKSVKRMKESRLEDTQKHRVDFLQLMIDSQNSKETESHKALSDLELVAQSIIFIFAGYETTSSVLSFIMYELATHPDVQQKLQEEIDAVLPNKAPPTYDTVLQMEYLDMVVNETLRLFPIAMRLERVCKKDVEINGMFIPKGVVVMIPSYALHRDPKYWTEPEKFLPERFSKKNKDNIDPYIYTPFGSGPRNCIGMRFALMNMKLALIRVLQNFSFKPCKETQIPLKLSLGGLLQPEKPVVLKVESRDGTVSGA

On to `Cc1nc(N[C@H](C)c2ccc(OC(F)(F)F)cc2)nc(N[C@@H]2C[C@H](CO)[C@@H](O)[C@H]2O)c1-c1nc2c(C)nccc2s1.Cl`, for which the INH on Cytochrome P450 2D6, on Cytochrome P450 2C9 and on Cytochrome P450 3A4 was > 20 µM throughout. For the same compound, the half-life in [1] was 3.3 h; in [4] it was 4.2 h; in [16] it was 2.5 h. Besides, the figures for the apparent clearance (CL/F) in [2], in data set [8] and in [9] were 40 mL/min/kg, 20 mL/min/kg and 9.8 mL/min/kg, respectively. Besides, the concentration at 6 h in data set [3] came out at 2820 ng/g. Moreover, the concentration giving a half-maximal response (EC50) in the data set on Hepatitis C virus [5] was 0.016 µM; in the data set on Hepatitis C virus [14] it was 0.07 µM; in the data set with Hepatitis C virus [15], 0.08 µM. Further, the half-maximal cytotoxic concentration (CC50) at 72 h was 25 µM in [6], > 25 µM in data set [13] and > 25 µM in data set [18]. Besides, the bioavailability in data set [7] is 7%; in data set [17], 31%; in [19] it was 15%. Moreover, the results for the AUC in data set [10] and in data set [11] were 0.3 µM·h and 2.9 µM·h, respectively. Moreover, in data set [12], the exposure AUC(0-t) at 24 h was 1.1 µM·h.

Regarding `Cc1nc(N[C@H](C)c2ccc(OC(F)(F)F)cc2)nc(N[C@@H]2C[C@H](CO)[C@@H](O)[C@H]2O)c1-c1nc2c(C3CC3)nccc2s1.Cl`, the INH at Cytochrome P450 2D6, at Cytochrome P450 2C9 and at Cytochrome P450 3A4 was > 20 µM each time. The results for the half-life in data set [1], in data set [4] and in data set [16] were 4.4 h, 5.2 h and 5 h, respectively. Also, the CL/F in [2] was found to be 11 mL/min/kg; in [8], 7.2 mL/min/kg; in [9], 4.2 mL/min/kg. Besides, in data set [3], the concentration at 6 h is 11000 ng/g. Besides, the 50% effective concentration (EC50) was found to be 0.06 µM in the data set on Hepatitis C virus [5], 0.4 µM with Hepatitis C virus [14] and 0.18 µM in the data set with Hepatitis C virus [15]. Besides, the CC50 at 72 h in data set [6] is 25 µM; in data set [13] it was > 25 µM; in [18], > 25 µM. Also, the bioavailability was found to be 12% in [7], 32% in data set [17] and 18% in data set [19]. Further, the AUC in data set [10] was determined as 1.3 µM·h; in data set [11] it was 5.1 µM·h. In data set [12], this compound gave an exposure AUC(0-t) at 24 h of 5.2 µM·h.

On to `CCCc1nccc2sc(-c3c(C)nc(N[C@H](C)c4ccc(OC(F)(F)F)cc4)nc3N[C@@H]3C[C@H](CO)[C@@H](O)[C@H]3O)nc12`, for which the concentration at 6 h in data set [3] stood at 1260 ng/g. In data set [20], this compound returned an exposure AUC(0-t) at 6 h of 0.8 µM·h. The concentration giving a half-maximal response (EC50) in the data set with Hepatitis C virus [5] was determined as 0.02 µM. In addition, the CC50 at 72 h in data set [6] and in [13] was 13 µM throughout.

Regarding `Cc1nc(N[C@H](C)c2ccc(OC(F)(F)F)cc2)nc(N[C@@H]2C[C@H](CO)[C@@H](O)[C@H]2O)c1-c1nc2c(C3CCC3)nccc2s1`, in data set [3], the concentration at 6 h turned out to be 4900 ng/g. In addition, the area under the curve AUC(0-t) at 6 h in data set [20] stood at 3.3 µM·h. Also, in the data set with Hepatitis C virus [5], the EC50 was 0.016 µM. Besides, the CC50 at 72 h in data set [6] and in [13] was 5 µM each time.

Regarding `Cc1nc(Nc2ccccc2)nc(N[C@@H]2C[C@H](CO)[C@@H](O)[C@H]2O)c1-c1nc2cnccc2s1`, in data set [3], the concentration at 6 h was 29 ng/g. Moreover, in data set [20], the area under the curve AUC(0-t) at 6 h is 0.2 µM·h. The concentration for a half-maximal effect (EC50) with Hepatitis C virus [5] came to 0.168 µM. Further, the CC50 at 72 h in [6] was 25 µM; in [13], > 25 µM.

Turning to `COc1cc(OC)cc([C@@H](C)Nc2nc(C)c(-c3nc4cnccc4s3)c(N[C@@H]3C[C@H](CO)[C@@H](O)[C@H]3O)n2)c1`, the concentration at 6 h in data set [3] turned out to be 17 ng/g. This compound gave an area under the curve AUC(0-t) at 6 h in data set [20] of 0.1 µM·h. Moreover, the EC50 with Hepatitis C virus [5] was found to be 0.037 µM. The CC50 at 72 h in data set [6] and in [13] was 25 µM throughout.

`Cc1nc(N[C@H](C)c2ccc(OC(F)(F)F)cc2)nc(N[C@@H]2C[C@H](CO)[C@@H](O)[C@H]2O)c1-c1nc2cnccc2s1`: the concentration at 6 h in data set [3] is 1800 ng/g. In [20], this compound had an AUC(0-t) at 6 h of 1.6 µM·h. In the data set with Hepatitis C virus [5], the EC50 turned out to be 0.016 µM. For the same compound, the CC50 at 72 h in [6] was 25 µM; in data set [13] it was > 25 µM; in [18] it was 6 µM.
